Results reported in ChEMBL document CHEMBL2062463 (Bioorg Med Chem Lett, 2012).

Assays:
[1] = molecular target: Vascular endothelial growth factor receptor 2 (Homo sapiens, UniProt P35968); assay: Competitive inhibition of VEGFR2 by qPCR method
[2] = Antiproliferative activity against human HAEC cells expressing VEGFR after 72 hrs by MTT assay; assay type: functional, cell-based
Procedure, shortened: (§1)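 MTT reduction by mitochondrial enzyme as viability read-out in primary endothelial HAEC and cancer HT29 cells. IC50 is the concentration giving 50% inhibition of proliferation, taken from dose-response curves of percent proliferation plotted against compound concentration.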

HT-29 = assay: Antiproliferative activity against human HT-29 cells expressing VEGFR after 72 hrs by MTT assay; assay type: functional, cell-based; settings: HT-29, 72 h; procedure, shortened: as §1
[3] = Lipophilicity, log D of the compound in octanol and water at pH 7.4 by shake flask method; assay type: physicochemical
[4] = Protein binding in human serum by HPLC analysis; assay type: ADME, cell-free; settings: read-out: PB (converted)
Procedure, shortened: (§2)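 [125I]-labelled compound incubated in fresh human serum at 4 °C and 37 °C at several time intervals. Bound fraction estimated after ethanol precipitation-extraction of proteins. Supernatant analysed by HPLC for intact radiolabelled compound.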

[5] = Chemical stability of the compound in 1% tween-20 up to 24 hrs in dark; assay type: physicochemical
Procedure, shortened: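 Radiolabelled [125I] compound held in saline containing 1% Tween-20 at 37 °C in the dark for up to 24 h. Radiochemical stability checked over that period.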

Serum = assay: Stability in human serum by HPLC analysis; assay type: ADME, cell-free; procedure, shortened: as §2

Sequence of Vascular endothelial growth factor receptor 2 (P35968 whole entry): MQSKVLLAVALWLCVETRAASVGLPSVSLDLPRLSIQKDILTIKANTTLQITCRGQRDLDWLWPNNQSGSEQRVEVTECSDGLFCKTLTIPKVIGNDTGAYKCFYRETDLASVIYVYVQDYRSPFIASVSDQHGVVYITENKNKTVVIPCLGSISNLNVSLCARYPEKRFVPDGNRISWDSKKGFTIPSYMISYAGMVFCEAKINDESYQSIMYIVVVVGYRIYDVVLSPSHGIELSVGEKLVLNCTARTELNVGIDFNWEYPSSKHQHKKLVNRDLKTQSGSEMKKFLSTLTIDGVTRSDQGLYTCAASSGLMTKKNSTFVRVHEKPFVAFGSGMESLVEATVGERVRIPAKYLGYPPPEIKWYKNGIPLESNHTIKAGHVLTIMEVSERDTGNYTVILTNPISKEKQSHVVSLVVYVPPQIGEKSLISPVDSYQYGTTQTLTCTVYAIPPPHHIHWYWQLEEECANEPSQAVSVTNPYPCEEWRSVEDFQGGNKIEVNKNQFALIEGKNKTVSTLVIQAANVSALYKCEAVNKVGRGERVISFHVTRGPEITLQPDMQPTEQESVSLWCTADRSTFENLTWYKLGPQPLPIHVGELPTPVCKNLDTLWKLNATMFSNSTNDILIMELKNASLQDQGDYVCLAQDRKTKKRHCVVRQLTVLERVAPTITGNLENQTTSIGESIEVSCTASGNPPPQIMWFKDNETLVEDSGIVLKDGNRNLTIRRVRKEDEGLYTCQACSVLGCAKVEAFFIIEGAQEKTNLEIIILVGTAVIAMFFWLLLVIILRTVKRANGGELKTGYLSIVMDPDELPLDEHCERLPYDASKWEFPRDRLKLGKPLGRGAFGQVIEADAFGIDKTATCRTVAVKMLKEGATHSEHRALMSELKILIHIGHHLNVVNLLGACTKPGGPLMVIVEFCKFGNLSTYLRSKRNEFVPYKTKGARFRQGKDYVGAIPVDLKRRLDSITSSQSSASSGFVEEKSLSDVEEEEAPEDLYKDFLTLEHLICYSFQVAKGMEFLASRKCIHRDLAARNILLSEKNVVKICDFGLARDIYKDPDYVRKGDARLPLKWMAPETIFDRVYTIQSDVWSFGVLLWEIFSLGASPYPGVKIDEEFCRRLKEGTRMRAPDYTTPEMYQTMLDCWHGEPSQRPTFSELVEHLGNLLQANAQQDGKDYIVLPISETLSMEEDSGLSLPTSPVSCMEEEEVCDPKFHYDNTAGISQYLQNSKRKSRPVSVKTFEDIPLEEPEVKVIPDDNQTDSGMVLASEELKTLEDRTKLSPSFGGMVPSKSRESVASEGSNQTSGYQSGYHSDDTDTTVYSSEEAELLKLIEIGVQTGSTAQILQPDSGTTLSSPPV

| Kd [1] [nM] | IC50 (HT-29) [nM] | logD [3] | fraction unbound [4] | Stability [5] | Stability (Serum) | SMILES | IC50 [2] [nM] |
| --- | --- | --- | --- | --- | --- | --- | --- |
| 16 | 1810 | – | – | – | – | CCN(CC)CCNC(=O)c1c(C)[nH]c(/C=C2\C(=O)Nc3ccc(I)cc32)c1C | 1120 |
| – | 330 | – | – | – | – | CCN(CC)CCNC(=O)c1c(C)[nH]c(/C=C2\C(=O)Nc3ccc(F)cc32)c1C [SUNITINIB] | 100 |
| – | – | 2.25 | 0.95 | Stable | Stable | CCN(CC)CCNC(=O)c1c(C)[nH]c(/C=C2\C(=O)Nc3ccc([125I])cc32)c1C | – |
